Assay results taken from article PMC3517184 (Bioorganic & medicinal chemistry, 2012).
Blank lines part the entries; values can stand above or below the molecule they belong to.

Experiments:
TLR2/TLR6 heterodimer = TLR2/TLR6 heterodimer (Mus musculus, UniProt Q9EPW9+Q9QUN7); assay: TLR specificity test, NO production induced by FSL-1 in RAW 264.7 cells; format: cell-based, murine; settings: 0.6 μM
cell viability = assay: WST-1 cell viability / toxicity assay; format: cell-based; settings: up to 10.0 μM
How it was run: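 Cells are seeded at 2×10^4 per well and cultured 24 h at 37°C, then moved to serum-free medium with vehicle or test compound at various concentrations for 24 h. Premixed WST-1 reagent is added, and after 30 min at 37°C absorbance is read at 490 nm.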

[1] = tested on: LPS-induced activation of NF-κB; assay: NF-κB dual luciferase reporter assay in BV-2 microglial cells; format: cell-based
How it was run: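 NF-κB dual-luciferase reporter BV-2 microglia are kept in DMEM with 10% FBS, penicillin, streptomycin and puromycin (3 μg/mL). After 24 h seeding, medium is switched to Opti-MEM with 0.5% FBS. Test compound is added, then LPS at 200 ng/mL for 24 h. Dual-Glo luminescence is read, and the firefly/Renilla ratio is taken as NF-κB activity.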

TLR3 = target: T1, TLR3 (Mus musculus, UniProt Q99MB1); assay: TLR specificity test, NO production induced by poly; format: cell-based, murine; settings: 0.6 μM, RAW 264.7 cells, poly(I:C)
T1 sequence (Q99MB1 26-905): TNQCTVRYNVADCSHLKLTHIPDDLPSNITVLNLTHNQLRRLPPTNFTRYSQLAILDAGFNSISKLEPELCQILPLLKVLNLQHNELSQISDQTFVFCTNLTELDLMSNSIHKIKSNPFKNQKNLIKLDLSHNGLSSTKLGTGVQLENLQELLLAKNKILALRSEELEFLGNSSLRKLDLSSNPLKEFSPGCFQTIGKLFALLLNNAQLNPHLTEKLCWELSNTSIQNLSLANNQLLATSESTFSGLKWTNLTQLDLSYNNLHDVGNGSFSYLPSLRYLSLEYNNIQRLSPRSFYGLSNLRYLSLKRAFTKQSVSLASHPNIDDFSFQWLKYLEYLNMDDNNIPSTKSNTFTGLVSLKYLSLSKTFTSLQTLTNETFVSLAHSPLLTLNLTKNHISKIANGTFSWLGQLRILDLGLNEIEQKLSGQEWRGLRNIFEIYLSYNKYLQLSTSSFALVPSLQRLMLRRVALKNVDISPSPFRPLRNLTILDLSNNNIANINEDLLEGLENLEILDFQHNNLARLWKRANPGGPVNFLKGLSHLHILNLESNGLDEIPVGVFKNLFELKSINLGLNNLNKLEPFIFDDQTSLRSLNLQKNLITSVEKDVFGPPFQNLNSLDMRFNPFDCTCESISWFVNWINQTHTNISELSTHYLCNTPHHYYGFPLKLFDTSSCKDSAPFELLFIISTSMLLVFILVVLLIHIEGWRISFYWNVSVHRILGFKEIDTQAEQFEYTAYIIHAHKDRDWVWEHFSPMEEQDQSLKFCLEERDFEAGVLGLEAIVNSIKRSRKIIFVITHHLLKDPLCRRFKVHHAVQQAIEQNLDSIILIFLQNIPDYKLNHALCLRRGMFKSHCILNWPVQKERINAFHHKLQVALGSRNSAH

TLR7/8 = assay: TLR specificity test, NO production induced by R848 in RAW 264.7 cells; format: cell-based, murine; settings: 0.6 μM
TLR1/TLR2 = TLR1/TLR2 (Mus musculus, UniProt Q9EPQ1+Q9QUN7); assay: TLR specificity test, NO production induced by Pam3CSK4 in RAW 264.7 cells; format: cell-based, murine; settings: 0.6 μM
Sequence of TLR1/TLR2 (Q9EPQ1 26-795): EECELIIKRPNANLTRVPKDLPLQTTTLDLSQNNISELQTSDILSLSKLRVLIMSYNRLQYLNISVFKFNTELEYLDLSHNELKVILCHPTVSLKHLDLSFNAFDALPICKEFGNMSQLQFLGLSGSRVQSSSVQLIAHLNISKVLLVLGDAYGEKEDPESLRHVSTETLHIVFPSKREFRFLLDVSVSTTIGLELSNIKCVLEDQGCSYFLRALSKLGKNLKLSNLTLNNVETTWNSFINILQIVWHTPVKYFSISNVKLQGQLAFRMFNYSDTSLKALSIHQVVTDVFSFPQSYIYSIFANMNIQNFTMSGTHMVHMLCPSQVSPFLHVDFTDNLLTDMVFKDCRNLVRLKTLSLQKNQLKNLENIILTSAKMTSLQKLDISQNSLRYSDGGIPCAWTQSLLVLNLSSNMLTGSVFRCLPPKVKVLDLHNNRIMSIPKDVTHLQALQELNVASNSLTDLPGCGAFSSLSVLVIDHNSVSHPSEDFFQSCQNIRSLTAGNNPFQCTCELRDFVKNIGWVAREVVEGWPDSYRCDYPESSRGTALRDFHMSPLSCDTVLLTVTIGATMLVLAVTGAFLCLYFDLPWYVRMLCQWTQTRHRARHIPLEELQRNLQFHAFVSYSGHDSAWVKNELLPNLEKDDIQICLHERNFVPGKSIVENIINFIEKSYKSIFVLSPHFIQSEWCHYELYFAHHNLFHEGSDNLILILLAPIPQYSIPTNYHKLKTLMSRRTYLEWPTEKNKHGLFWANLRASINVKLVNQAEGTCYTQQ
Sequence of TLR1/TLR2 (Q9QUN7 25-784): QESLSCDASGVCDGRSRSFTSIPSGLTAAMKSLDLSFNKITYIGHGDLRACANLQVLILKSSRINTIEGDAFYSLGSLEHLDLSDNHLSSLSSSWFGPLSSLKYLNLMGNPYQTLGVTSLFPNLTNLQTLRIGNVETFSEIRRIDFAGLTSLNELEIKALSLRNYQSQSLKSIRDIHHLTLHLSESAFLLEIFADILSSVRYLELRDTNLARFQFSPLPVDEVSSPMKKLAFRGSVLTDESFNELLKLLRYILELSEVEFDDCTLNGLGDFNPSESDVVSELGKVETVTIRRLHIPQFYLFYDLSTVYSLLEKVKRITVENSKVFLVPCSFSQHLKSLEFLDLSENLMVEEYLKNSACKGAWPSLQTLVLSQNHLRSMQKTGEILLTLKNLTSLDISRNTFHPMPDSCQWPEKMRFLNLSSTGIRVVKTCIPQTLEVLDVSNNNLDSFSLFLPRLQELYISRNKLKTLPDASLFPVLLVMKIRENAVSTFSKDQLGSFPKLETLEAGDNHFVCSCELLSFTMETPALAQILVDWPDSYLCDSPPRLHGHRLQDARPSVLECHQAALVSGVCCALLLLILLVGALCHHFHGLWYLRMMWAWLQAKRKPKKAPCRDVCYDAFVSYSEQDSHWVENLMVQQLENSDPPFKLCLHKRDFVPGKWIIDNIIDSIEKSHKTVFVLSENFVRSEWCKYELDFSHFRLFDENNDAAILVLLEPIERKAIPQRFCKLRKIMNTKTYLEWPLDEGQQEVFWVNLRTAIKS

[2] = tested on: LPS-induced NO production in RAW 264.7 macrophage cells; assay: Inhibition of LPS-induced NO production in RAW 264.7 macrophage cells; format: cell-based, murine
[3] = tested on: LPS-induced IL-1β production; assay: LPS-induced IL-1β production in RAW 264.7 cells; format: cell-based, murine; settings: ELISA
How it was run: (§1)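 RAW 264.7 macrophages are grown in RPMI 1640 with 10% FBS, penicillin and streptomycin at 37°C and 5% CO2. Cells are pretreated with or without LPS, then given test compound (10 mM DMSO stock). After 24 h, supernatants are clarified and cells are lysed, with both stored at −80°C. ELISA measures TNF-α in medium and IL-1β in lysate, with IL-1β normalized to total protein.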

[4] = tested on: LPS-induced TNF-α production; assay: LPS-induced TNF-α production in RAW 264.7 cells; format: cell-based, murine; settings: ELISA
How it was run: as §1

Sequence of TLR2/TLR6 heterodimer (Q9QUN7 25-784): as above
Sequence of TLR2/TLR6 heterodimer (Q9EPW9 28-795): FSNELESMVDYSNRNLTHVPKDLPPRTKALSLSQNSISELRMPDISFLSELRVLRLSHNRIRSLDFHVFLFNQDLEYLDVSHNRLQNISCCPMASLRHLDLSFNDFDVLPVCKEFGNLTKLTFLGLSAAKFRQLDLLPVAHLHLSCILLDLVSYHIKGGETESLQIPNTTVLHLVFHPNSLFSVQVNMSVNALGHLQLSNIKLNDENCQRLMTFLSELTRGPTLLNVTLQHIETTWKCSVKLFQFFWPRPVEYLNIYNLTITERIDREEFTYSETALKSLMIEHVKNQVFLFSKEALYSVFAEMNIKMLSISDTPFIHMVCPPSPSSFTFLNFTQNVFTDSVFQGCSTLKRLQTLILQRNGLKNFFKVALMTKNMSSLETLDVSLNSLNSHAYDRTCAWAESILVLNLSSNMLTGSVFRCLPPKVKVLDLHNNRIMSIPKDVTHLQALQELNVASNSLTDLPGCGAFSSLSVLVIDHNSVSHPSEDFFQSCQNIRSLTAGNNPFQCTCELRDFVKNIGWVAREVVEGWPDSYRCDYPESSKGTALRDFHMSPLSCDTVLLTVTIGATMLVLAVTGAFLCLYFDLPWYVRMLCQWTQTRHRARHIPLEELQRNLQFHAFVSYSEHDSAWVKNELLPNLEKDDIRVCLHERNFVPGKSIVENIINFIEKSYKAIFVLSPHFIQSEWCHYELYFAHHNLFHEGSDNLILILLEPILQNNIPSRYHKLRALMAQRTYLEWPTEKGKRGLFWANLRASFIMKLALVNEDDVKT

- effect on signal via TLR2/TLR6 heterodimer (NO production) (TLR2/TLR6 heterodimer): reduced the signal
- IC50 ([1]; Mus musculus, BV-2, 24 h, read-out: IC50, inhibition of LPS-induced NF-κB reporter activity): 5.92 ± 0.14 µM
- inhibition of TLR3 signaling (NO production) (TLR3): negligible inhibition
- inhibition of TLR1/TLR2 signaling (NO production) (TLR1/TLR2): negligible inhibition
Compound: COC(=O)C(=Cc1ccccc1[N+](=O)[O-])C(=O)OC [Compound 1, Dimethyl 2-(2-nitrobenzylidene)malonate]
- cytotoxicity (WST-1 toxicity assay) (cell viability): did not show significant toxicity
- inhibition of TLR7/8 signaling (NO production) (TLR7/8): negligible inhibition

Compound: COC(=O)C(=Cc1ccccc1)C(=O)OC [Compound 2, Dimethyl 2-benzylidenemalonate]
- decrease of activity relative to 1 (NO production) ([2]; absence of any substituent on the benzene ring): greater than 2 fold

Compound: COC(=O)C(Cc1ccccc1[N+](=O)[O-])C(=O)OC [Compound 22, Dimethyl 2-(2-nitrobenzyl) malonate]
- effect on IL-1β production [3]: did not affect
- effect on TNF-α production [4]: did not affect
- effect on LPS-induced NF-κB activation ([1]; BV-2 cells, concentrations up to 10 μM): did not alter
- inhibition of LPS-induced NO production ([2]; RAW 264.7 cells, at the tested concentrations (Figure 1A)): negligible inhibition
